Assay results taken from ChEMBL document CHEMBL1131111, “Synthesis and anti-HIV-1 activity of novel 2,3-dihydro-7H-thiazolo[3,2-a]pyrimidin-7-ones” (1998).

Legend:
Format in all cases: functional
[1] = test system: Human immunodeficiency virus 1; assay: Effective dose required for 50% inhibition of HIV-1 antigen production in MT-4 cultures
MT4 [2] = assay: Cytotoxic dose required to reduce the proliferation of normal uninfected MT-4 cells by 50%; settings: Homo sapiens, read-out: CD50 (the source's name)
Procedure, shortened: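 Cytotoxicity scored as concentration-dependent inhibition of proliferation of uninfected MT-4 cells by MTT assay. Cells grown in RPMI 1640 + 10% heat-inactivated FCS. CD50 is the mean of three independent determinations.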

MT4 [3] = assay: Selectivity index is the ratio between CD50 and IC50 values of the compound
Procedure, shortened: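 Selectivity index calculated as CD50 (MTT, uninfected MT-4 cells) divided by ED50 (HIV-1 antigen ELISA, infected MT-4 cultures). Each value is the mean of three independent determinations.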

SMILES | ED50 [1] | CC50 (MT4 [2]) | SI (MT4 [3])
CCc1c(O)nc(SCC2OCCO2)nc1Cc1cc(C)cc(C)c1 | 3 µM | 37 µM | 12
C=CCSc1nc(O)c(C(C)C)c(Cc2ccccc2)n1 | 1.5 µM | > 100 µM | >67
C=CCSc1nc(O)c(CC)c(Cc2cc(C)cc(C)c2)n1 | 2 µM | 68 µM | 34
C=CCSc1nc(O)c(CC)c(Cc2ccccc2)n1 | 1.5 µM | > 100 µM | >67
CCOC1CSc2nc(=O)c(CC)c(Cc3ccccc3)n21 (configuration not stated) | 46 µM | > 100 µM | >2
CCOCn1c(Cc2ccccc2)c(C(C)C)c(=O)[nH]c1=O [EMIVIRINE] | 0.005 µM | – | 28000
CCOC(CSc1nc(O)c(CC)c(Cc2cc(C)cc(C)c2)n1)OCC | 21 µM | > 100 µM | >5
CCc1c(Cc2cc(C)cc(C)c2)n2c(nc1=O)SCC2OC (configuration not stated) | 3 µM | > 100 µM | >33
CCOC1CSc2nc(=O)c(C(C)C)c(Cc3ccccc3)n21 (configuration not stated) | 100 µM | > 100 µM | >1
Cc1cn([C@H]2C[C@H](N=[N+]=[N-])[C@@H](CO)O2)c(=O)[nH]c1=O [ZIDOVUDINE] | 0.04 µM | 52 µM | 1300
CCc1c(Cc2ccccc2)n2c(nc1=O)SCC2OC (configuration not stated) | 36 µM | > 100 µM | >3
CCc1c(Cc2cc(C)cc(C)c2)n2c(nc1=O)SCC2CBr (configuration not stated) | 2.8 µM | 46 µM | 16
CCc1c(Cc2cc(C)cc(C)c2)n2c(nc1=O)SCC2OCCO (configuration not stated) | 19 µM | > 100 µM | >5
CCOC1CSc2nc(=O)c(CC)c(Cc3cc(C)cc(C)c3)n21 (configuration not stated) | 0.7 µM | > 100 µM | >140
COC(CSc1nc(O)c(C(C)C)c(Cc2ccccc2)n1)OC | 4 µM | 32 µM | 8
CCc1c(O)nc(SCC(OC)OC)nc1Cc1cccc2ccccc12 | 32 µM | > 100 µM | >3
